Screening results (PubChem)
Hck-Nef inh: inhibitors of Nef-activated human Hck kinase, primary screen, biochemical, Z-Lyte FRET, 384-well, Hck-YEEI | 0.68% of 220,000 active | Tyrosine-protein kinase HCK (Homo sapiens), P08631 | Recombinant Hck-YEEI plus Nef, Z-Lyte FRET kinase assay | inhibition, % at 20 µM;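 active = Hck-Nef kinase inhibition above about 50%, limit read from the data; inactive = inhibition below that limit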;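 also: 0% = DMSO with Hck plus Nef and 100% = Hck alone without Nef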
14-3-3 Bad PPI: inhibitors of 14-3-3 zeta/Bad binding, primary screen, biochemical, TR-FRET, bovine 14-3-3 zeta; 14-3-3 protein zeta/delta (Bos taurus), P63103; TR-FRET 14-3-3zeta/Dy647-pBad peptide displacement, 1 h; inhibition, % at 21.7 µM; 0.71% of 220,000 active; AID 781, 2007;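 active = inhibition above about 70%, limit read from the data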;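 also: 0% = full 14-3-3 plus peptide FRET controls and 100% = background without 14-3-3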
Calb biofilm kill: clotrimazole potentiators killing C. albicans biofilm, primary screen, 4-compound mixtures. C. albicans biofilm persisters + clotrimazole, fluorescence viability; primary screen in compound mixtures of four per well. inhibition, % at 7.6 µM. 0.02% of 120,000 active;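 active = inhibition above 30.3% in the primary screen of four-compound pools, then above 30% when the compound was retested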;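 also: compounds exposed to preformed 24 h biofilms for 48 h; 0% = untreated biofilm control and 100% = clotrimazole plus chlorhexidine kill blank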
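System: C. albicans CAF4-2 wild-type biofilms; Medium: RPMI/MOPS medium, pH 7.0; Reagent: Clotrimazole, 50 µg/mL; Times: biofilm formation 24 h, compound exposure 48 h, 37 °C; Detection: 2-h Alamar Blue fluorescence, 535/590 nm excitation/emission; Evaluation: percent inhibition of biofilm viability.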
Mcl1-Noxa inh: Mcl-1/Noxa binding inhibitors, primary screen, biochemical, TR-FRET, 1536-well | AID 1022, 2008 | TR-FRET Mcl-1/Noxa peptide binding, 2 h | 1.5% of 220,000 active | inhibition, % at 21.7 µM;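 active = compounds that cut the protein-peptide binding signal by more than 50% relative to plate controls in a single-dose test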;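 also: His-tagged Mcl-1 with rhodamine Noxa BH3 peptide and terbium anti-His antibody; 0% = Mcl-1 plus Noxa peptide wells and 100% = peptide-only wells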
Target sequence (Q07820 whole entry, looked up): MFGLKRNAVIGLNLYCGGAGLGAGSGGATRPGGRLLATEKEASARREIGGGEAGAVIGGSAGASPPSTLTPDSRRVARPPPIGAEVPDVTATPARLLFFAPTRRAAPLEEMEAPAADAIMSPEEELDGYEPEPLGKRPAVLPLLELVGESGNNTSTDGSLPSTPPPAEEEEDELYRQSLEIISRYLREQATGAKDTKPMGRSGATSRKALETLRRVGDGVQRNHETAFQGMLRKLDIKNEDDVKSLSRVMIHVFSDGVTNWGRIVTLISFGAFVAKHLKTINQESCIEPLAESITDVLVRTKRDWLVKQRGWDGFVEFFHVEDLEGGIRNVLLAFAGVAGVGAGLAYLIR
Bim-Mcl-1: inhibitors of Bim peptide binding to Mcl-1, primary screen, biochemical, bead-based flow cytometry, multiplex | 0.1% of 190,000 active | inhibition, % at 10 µM | AID 1009, 2008 | Bim peptide-Mcl-1 binding; in the data active = inhibition above about 40%;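 also: 0% = no compound tracer wells and 100% = peptide blocker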
Mcl1-Bid inh: Mcl-1/Bid binding inhibitors, primary screen, biochemical, TR-FRET, 1536-well; Induced myeloid leukemia cell differentiation protein Mcl-1 (Homo sapiens), Q07820; TR-FRET Mcl-1/Bid-Dy647 peptide binding; inhibition, % at 21.7 µM; 0.97% of 220,000 active; AID 1021, 2008;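 active = compounds that cut the binding signal by more than half at the single screening dose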;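 also: His-tagged Mcl-1 with europium anti-His antibody binding Bid BH3 peptide; 0% = Mcl-1 plus peptide wells and 100% = peptide-only wells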
The depositor's hits bear a star; · = no result given; [ ] = dose if it differs, or a comment. Shown are actives, neighbours in structure and some others; about 3.2% of the full set was active somewhere.

SMILES | Hck-Nef inh | 14-3-3 Bad PPI | Calb biofilm kill | Mcl1-Noxa inh | Bim-Mcl-1 | Mcl1-Bid inh
CC(C)(C)C1CCC(C(=O)OCC(=O)Nc2ccc3[nH]c(=O)[nH]c3c2)CC1 (stereo not drawn) | 0 | -1 | 16 | 59* | -1 | 8
CSc1c(CC(=O)Nc2ccccc2)n(Cc2ccccc2)c2ccccc12 | 2 | 2 | 22 | 2 | -11 | 6
COCC(=O)Nc1ccccc1C(=O)Nc1ccc(OC)cc1 | 6 | 6 | · | 7 | -1 | -17
CC(Sc1ccc2ccccc2c1)C(=O)NC(N)=O (stereo not drawn) | -24 | -2 | 19 | 0 | 1 | -1
Cc1[nH]c(=O)[nH]c(=O)c1/C=N/NC(=O)[C@@H](N)CC(C)C | 0 | -5 | 19 | 4 | · | -9
CN(C)NC1CCS(=O)(=O)C1 (stereo not drawn) | -1 | 53 | · | 52* | -1 | -9
C(=C\c1nccc2c1[nH]c1ccccc12)/c1ccccc1 | 164* | 0 | 21 | 13 | · | -10
N/C(=N\N=C\c1cccs1)SC1CC(=O)N(c2cccc([N+](=O)[O-])c2)C1=O (stereo not drawn) | -29 | 82* | 15 | 30 | -3 | 45
CCCC1=NN2C(=N)/C(=C\c3ccc(SCc4ccco4)o3)C(=O)N=C2S1 | 1 | -3 | · | 84* | 2 | 49
Cc1ccc(C(=O)Nc2nc(-c3ccccn3)cs2)o1 | 18 | -16 | 17 | -3 | · | -90
N#Cc1ccsc1NC(=O)COc1ccc(-c2nnco2)cc1 | 2 | 4 | -11 | 65* | 1 | -28
Cc1oc2c(C)c3oc(=O)c4c(c3cc2c1C)CCC4 | 1 | -1 | · | -4 | 0 | 0
CCOc1ccccc1CN1CCN(C2CCSCC2)CC1CCO (stereo not drawn) | -1 | -8 | 12 | 19 | 0 | -26
C=CCn1c(O)c(N=NC(=O)CNC(=O)/C=C/c2ccco2)c2ccccc21 | 1 | 0 | · | 69* | -2 | -16
Cc1ccc(SCC(=O)NCc2ccco2)cc1 | 1 | -5 | · | 4 | -8 | -8
O=C(c1ccco1)N1CCN(C(c2ccc(F)cc2)c2nnnn2Cc2cccs2)CC1 (stereo not drawn) | 1 | 90* | · | 25 | -3 | 62*
Clc1ccc2oc(-c3cccnc3NCc3ccccc3)nc2c1 | 90* | 1 | · | 11 | -4 | 8
COc1cc2c(cc1/C=C/C(=O)O)OC(C)C2 (stereo not drawn) | 21 | 16 | -8 | -1 | 0 | -11
CC(=O)c1ccc(NC(=O)C(C)n2c3ccccc3c3nc(=O)cc(C)n32)cc1 (stereo not drawn) | 8 | 2 | -1 | -4 | · | 97*
CC(=O)CSc1ccc(-c2nc3cc(C)c(C)cc3[nH]2)cn1 | 24 | 30 | 5 | 13 | -5 | -3
COc1ccc(OC)c(/C=N/N(C)c2ccccc2)c1 | -15 | -9 | · | 18 | 1 | -25
O=C(CCSCc1ccccc1Cl)N1CCN(c2cccc(Cl)c2)CC1 | 2 | -2 | · | -8 | 0 | -31
O=C(c1ccc2c(c1)N(Cc1cccc(Cl)c1)C(=O)c1ccccc1S2(=O)=O)N1CCN(c2ccccn2)CC1 | 19 | 4 | 21 | -4 | 0 | 11
Cc1ccc(C)n1-c1ccc(C(=O)O)cc1 | 22 | -2 | · | 62* | -3 | -48
COc1cccc(N=c2oc3c(C)ncc(CO)c3cc2C(=O)Nc2ccccc2OC)c1 | 30 | 91*[fluorescence artefact?] | · | -35 | 3 | 49
CC(=O)c1sc(N/N=C\c2ccc(Br)cc2)nc1C | 0 | 3 | 18 | 30 | -4 | -50
